Measurements as given in ChEMBL document CHEMBL4433203, “Design, synthesis, and evaluation of isoflavone analogs as multifunctional agents for the treatment of Alzheimer's disease” (Eur J Med Chem, 2019).
pIC50: −log10 of the molar value. Calls of active or inactive are those of the source. The calls are words filed in the database; no cut-off is given here.

Legend:
[1] = molecular target: Histamine H3 receptor (Homo sapiens, UniProt Q9Y5N1); assay: Inhibition of human H3R expressed in methylhistamine-induced human H3-bla U2OS cells incubated for 30 mins by beta-lactamase complementation technology; format: cell-based; conditions: read-out: IC50
Method in brief: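 H3-bla U2OS cells co-express human H3R-Gal4-VP16 (TEV site) and β-arrestin/TEV protease with a UAS-β-lactamase reporter. IC50 came from log concentration-inhibition curves. Triplicates, three independent experiments.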

[2] = molecular target: T1, Acetylcholinesterase (Mus musculus, UniProt P21836); assay: Inhibition of mouse brain AChE using acetylthiocholine iodide as substrate measured after 30 mins by Ellman's method; conditions: read-out: IC50
T1 sequence (P21836 whole entry): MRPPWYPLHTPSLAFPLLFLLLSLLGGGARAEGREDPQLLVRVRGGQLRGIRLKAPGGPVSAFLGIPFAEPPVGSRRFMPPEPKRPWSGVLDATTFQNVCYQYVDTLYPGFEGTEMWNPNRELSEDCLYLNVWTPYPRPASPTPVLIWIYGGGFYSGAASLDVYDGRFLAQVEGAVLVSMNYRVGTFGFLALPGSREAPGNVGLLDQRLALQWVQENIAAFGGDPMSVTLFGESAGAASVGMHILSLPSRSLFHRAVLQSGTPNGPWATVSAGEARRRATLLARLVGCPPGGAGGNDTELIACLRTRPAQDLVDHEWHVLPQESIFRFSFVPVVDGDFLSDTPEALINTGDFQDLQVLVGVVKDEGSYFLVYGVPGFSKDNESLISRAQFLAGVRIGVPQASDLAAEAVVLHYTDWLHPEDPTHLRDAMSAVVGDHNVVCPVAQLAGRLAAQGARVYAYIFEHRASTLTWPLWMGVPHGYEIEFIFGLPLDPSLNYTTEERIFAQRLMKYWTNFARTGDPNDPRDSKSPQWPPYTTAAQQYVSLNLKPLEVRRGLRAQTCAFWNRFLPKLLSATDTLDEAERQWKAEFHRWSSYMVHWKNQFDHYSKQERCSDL

[3] = tested on: H3R; assay: Selectivity index, ratio of CC50 for human SH-SY5Y cells to IC50 for inhibition of human H3R expressed in methylhistamine-induced human H3-bla U2OS cells; format: toxicity, cell-based; conditions: read-out: Ratio CC50/IC50
Method in brief: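 For IC50, H3-bla U2OS cells (human H3R–Gal4-VP16 plus β-arrestin/TEV, β-lactamase reporter) were seeded for 18 h. Compound was added for 30 min, then 400 nM methylhistamine (stock) for 5 h and FRET-B/G substrate for 2 h. Read 460/530 nm, triplicate per concentration, IC50 from log curves.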

[4] = tested on: SH-SY5Y; assay: Neuroprotective activity against copper-induced cytotoxicity in human SH-SY5Y cells expressing APP Swedish mutant assessed as increase in cell viability at 10 uM pre-incubated for 2 hrs followed by copper addition and measured after 24 hrs by MTT assay; format: functional, cell-based
[5] = tested on: BV-2; assay: Antiinflammatory activity in mouse BV2 cells assessed as reduction in LPS-induced IL-6 production at 10 uM pretreated for 1 hr followed by LPS challenge and measured after 24 hrs by ELISA assay; format: functional, cell-based
[6] = tested on: BV-2; assay: Antiinflammatory activity in mouse BV2 cells assessed as reduction in LPS-induced TNF-alpha production at 10 uM pretreated for 1 hr followed by LPS challenge and measured after 24 hrs by ELISA assay; format: functional, cell-based
[7] = Acute toxicity ICR mouse assessed as induction of macroscopic abnormalities in heart at 0 to 1000 mg/kg, po measured after 14 days; format: organism-based; conditions: in vivo, 336 h
Method in brief: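 Male ICR mice (22 days, 20–22 g), n = 5 per group, chow and water ad libitum, 12 h light/dark cycle. Single oral dose of 0, 100, 200, 500 or 1000 mg/kg in 0.5% CMC-Na. Observed continuously for the first 4 h, intermittently over the next 24 h, then occasionally to 14 days. Euthanized on day 14.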

[8] = Tmax in ICR mouse at 30 mg/kg, po measured upto 48 hrs by LCMS/MS method; format: ADME, organism-based; conditions: in vivo
[9] = AUC (0 to t) in ICR mouse at 30 mg/kg, po measured upto 48 hrs by LCMS/MS method; format: ADME, organism-based; set-up: time < 48 hr, dose 30 mg/kg, route oral; conditions: in vivo
[10] = Plasma concentration in ICR mouse at 30 mg/kg, po measured after 40 mins by LCMS/MS method; format: ADME, organism-based
Method in brief: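 ICR mice got a single oral dose of 30 mg/kg. At 40 min they were sacrificed and plasma and brain collected. Compound in both was quantified by LC-MS/MS. Log BB is the log of the brain-to-blood concentration ratio. Methods state n = 5, table footnote n = 6. Mean ± SEM.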

[11] = molecular target: Cholinesterase (Mus musculus, UniProt Q03311); assay: Inhibition of mouse plasma BuChE using S-butyrylacetylthiocholine iodide as substrate measured after 30 mins by Ellman's method relative to control; conditions: read-out: IC50
[12] = tested on: Mus musculus; assay: Effect on error times in ICR mouse model of scopolamine-induced cognitive deficit during training stage at 10 to 30 mg/kg, po treated for 1 hr followed by scopolamine challenge for 30 mins by step-down passive avoidance test; format: ADME, organism-based; conditions: in vivo
Method in brief: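 ICR mice, six weeks old, 18-22 g, either sex, n = 15/group. […] Step-down test used foot shock of 20 V, 0.5 mA, 2 s, with a training trial and a test 24 h later. Read-outs were latency to first step-down and number of shocks in 5 min. Mean ± SEM.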

Sequence of Histamine H3 receptor (Q9Y5N1 whole entry, the tested form may be a part): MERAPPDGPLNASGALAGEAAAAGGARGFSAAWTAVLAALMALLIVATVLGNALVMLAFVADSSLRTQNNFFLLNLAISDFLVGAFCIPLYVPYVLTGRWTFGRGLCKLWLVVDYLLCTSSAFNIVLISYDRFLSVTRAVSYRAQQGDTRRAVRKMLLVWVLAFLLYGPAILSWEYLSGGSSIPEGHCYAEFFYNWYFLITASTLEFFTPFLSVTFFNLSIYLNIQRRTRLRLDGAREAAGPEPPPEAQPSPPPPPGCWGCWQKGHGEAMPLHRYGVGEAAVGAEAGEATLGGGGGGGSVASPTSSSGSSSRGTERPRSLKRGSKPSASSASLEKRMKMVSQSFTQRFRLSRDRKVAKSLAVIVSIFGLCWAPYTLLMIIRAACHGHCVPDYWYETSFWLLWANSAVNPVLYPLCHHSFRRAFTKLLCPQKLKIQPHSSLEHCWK
Sequence of Cholinesterase (Q03311 whole entry): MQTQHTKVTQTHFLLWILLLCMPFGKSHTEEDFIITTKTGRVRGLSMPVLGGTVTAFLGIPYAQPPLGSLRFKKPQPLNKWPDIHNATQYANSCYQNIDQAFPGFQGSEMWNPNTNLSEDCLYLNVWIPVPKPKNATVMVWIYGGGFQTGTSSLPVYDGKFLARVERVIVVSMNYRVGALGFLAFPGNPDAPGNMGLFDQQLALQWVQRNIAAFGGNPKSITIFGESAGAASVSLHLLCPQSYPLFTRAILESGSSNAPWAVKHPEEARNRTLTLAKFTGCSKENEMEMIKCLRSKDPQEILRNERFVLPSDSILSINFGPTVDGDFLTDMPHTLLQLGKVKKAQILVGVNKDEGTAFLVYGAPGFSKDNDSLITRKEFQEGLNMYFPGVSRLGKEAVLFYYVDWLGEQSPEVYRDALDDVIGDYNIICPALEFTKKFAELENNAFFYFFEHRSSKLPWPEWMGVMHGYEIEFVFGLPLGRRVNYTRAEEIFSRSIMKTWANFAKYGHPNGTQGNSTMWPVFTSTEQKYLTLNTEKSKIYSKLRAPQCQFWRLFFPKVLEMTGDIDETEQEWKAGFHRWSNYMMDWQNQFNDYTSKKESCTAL

CCN(C)CCCCOc1ccc2c(=O)c(-c3ccc(OCCN4CCCCC4)cc3)coc2c1
pIC50 [1]: 6.57
pIC50 [2]: 7.09
selectivity ratio [3]: > 370
Activity [4]: Active
Activity [5]: Active
Activity [6]: Active
Activity [7]: Non-Toxic
Tmax [8]: 39 min
AUC(0-t) at 48 h [9]: 325 ng·h/mL
concentration at 40 min [10]: 47.2 ng/mL
pIC50 [11]: 5.54
Activity [12]: Non-Toxic
